Experimental data reported in ChEMBL document CHEMBL4513216, “Probing the Open Global Health Chemical Diversity Library for Multistage-Active Starting Points for Next-Generation Antimalarials” (ACS Infect Dis, 2020).

Assay: Toxicity liver stage against HepG2, at 10uM
Type: cell-based
Set-up: test concentration 10 uM, cell line HepG2-A16-CD81EGFP
Settings: human, HepG2-A16-CD81EGFP cells; read-out: INHIBITION
Procedure, shortened: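 Uninfected HepG2-A16-CD81EGFP cells, 3 × 10^3 per well, 1536-well, plated on prespotted compound at 10 μM final, parasite-free screening media added to match infected plates; puromycin 10 μM positive, DMSO 0.5% negative; run in parallel with 48 h PbLuc assay at 37 °C, 5% CO2; viability by CellTiter-Glo luminescence, normalized to controls.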

Row | Structure (SMILES) | cytotoxicity at 10 µM [%]
1 | Cc1ccccc1CSCCn1nc2ccccn2c1=O | 2.57
2 | COCCN1C[C@H]2CN(Cc3cccc(OC(F)(F)F)c3)CCN2C1=O | 2.67
3 | CC1(C)CC(NC(=O)c2cnn(-c3ccccc3F)c2N)CC(C)(C)N1 | -4.14
4 | O=C(NCC(=O)N1CCCC1)c1nc(Cc2c(Cl)cccc2Cl)no1 | 2.63
5 | COCCCNC(=O)Cc1cc(-c2ccccc2)on1 | -7.39
6 | O=C(NCCS(=O)(=O)N1CCN(c2ncccn2)CC1)C1CCCC1 | -3.91
7 | Cc1ccc(Cl)cc1NC(=O)C1CSc2ncc(C)c(=O)n2C1 (stereo not drawn) | 1.42
8 | Cc1cccc(NC(=O)c2ccc(-n3cncn3)nn2)n1 | -0.895
9 | Cc1nc(COCc2nc3c(o2)CN(C(=O)c2ccoc2)C3)cs1 | -1.95
10 | Fc1cnc(N2CC[C@@H](N3CCOCC3)[C@@H]2Cc2ccccc2)nc1 | 3.67
11 | O=c1cc(CNS(=O)(=O)C2CC2)nc2n1CCCNC2 | 7.83
12 | CN(C)CCNC(=O)c1ccc2c(-c3nccs3)noc2c1 | 9.28
13 | CCS(=O)(=O)N1CCN(C(=O)NC(C)C)CC2(CC(=O)N(C)C2)C1 (stereo not drawn) | 6.62
14 | COCCC1COC2(CCN(C(=O)C3CCCC3)CC2)C1 (stereo not drawn) | 6.13
15 | Cc1ccc(N2CCc3sc(C(=O)N4CCOCC4)cc32)nn1 | -0.142
16 | CS(=O)(=O)N1CCc2sc(C(=O)NCc3ccccc3)cc21 | 0.997
17 | COCC(=O)N1CCc2c(CNS(C)(=O)=O)n[nH]c2C1 | 4.32
18 | CC1CCN(S(=O)(=O)c2cccn(CC(=O)NC3CCCC3)c2=O)CC1 | -14.6
19 | CCC1=N[C@@]2(CC[C@@H]3CN(C(=O)Nc4ccc(F)cc4)C[C@@H]32)C(=O)N1 | -24
20 | O=c1c2cnc(N3CCCCC3)nc2ccn1Cc1ccco1 | -9.69
21 | NCc1n[nH]c(-c2ccc(Br)cc2)n1 | 19.7
22 | Cc1nc(C(=O)N2CCCC2c2cncc(CN3CCCC3)n2)co1 (stereo not drawn) | 8.99
23 | COCC(=O)N1CCCC1(C)c1nc(C)cc(O)n1 (stereo not drawn) | -28.5

Row | Structure (SMILES) | cytotoxicity at 10 µM [%]
24 | Cc1cc(O)nc(C2CN(CC3(O)CCOCC3)CCO2)n1 (stereo not drawn) | -18.3
25 | CC(C)c1ncc(CNC2(c3ccc(Cl)cc3)CC2)cn1 | -32.3
26 | O=C(N[C@@H]1CCC[C@@H](N2CCOCC2)[C@@H]1O)c1cnn2cccnc12 | -21.9
27 | Cc1noc(C)c1-c1ccc(C2CCCN2C(=O)c2cnn(C)c2)nc1 (stereo not drawn) | -16.7
28 | CNc1cncc(C2CCCN2S(=O)(=O)c2ccccc2F)n1 (stereo not drawn) | -15.1
29 | CCc1c(C)nc2cc(C3CCN(Cc4cccnc4)C3)nn2c1O (stereo not drawn) | -25.4
30 | COc1ncccc1C(=O)Nc1cccc(C[S+](C)[O-])c1C (stereo not drawn) | 2.28
31 | CCS(=O)(=O)Nc1ccc2[nH]c(C3CCC3)nc2c1 | -13.2
32 | Cc1csc(CCNC(=O)c2ccc(N(C)C)c(F)c2)n1 | 7.15
33 | CNS(=O)(=O)c1cccc(CNC(=O)CCc2ccsc2)c1 | 13.5
34 | CC1(C)COCCN1C(=O)CCc1nc(-c2ccccn2)no1 | -4.59
35 | CCOCCNCC1CCN(CCO)CC1 | -1.46
36 | Cc1cccc(Oc2ccccc2CNC(=O)C2CCNC(=O)C2)c1 (stereo not drawn) | 3.6
37 | N#Cc1ccc(SCCC(=O)NC(N)=O)cc1 | -2.66
38 | Cc1noc(CCNC(=O)NCc2ccc(OC3CCCC3)cc2)n1 | 13.2
39 | COc1ccsc1C(=O)NCCNc1ccccc1 | -4.15
40 | COc1ccc(CNC(=O)N2CCCC(Nc3ccccc3)C2)cn1 (stereo not drawn) | -4.57
41 | CCNC(=O)CCC(=O)NC(Cc1ccccc1)c1sccc1C (stereo not drawn) | -6.69
42 | CC(=O)c1ccc(C(=O)Nc2ccnc(N(C)C)n2)cc1 | 2.49
43 | CC(=O)N(C)Cc1cccc(NC(=O)CCCc2nc(C(C)C)no2)c1 | -2.07
44 | COc1ccccc1NC(=O)NC(C)c1nc[nH]n1 (stereo not drawn) | 2.8
45 | O=C(CCc1ncc(-c2ccc(F)cc2)o1)NCCN1CCOCC1 | 10.6
46 | N#Cc1ccnc(N2CCN(CC(O)c3ccc(F)c(F)c3)CC2)c1 (stereo not drawn) | 2.8

Row | Structure (SMILES) | cytotoxicity at 10 µM [%]
47 | O=C(Nc1cccc(N2CCN(CC3CC3)CC2)c1)C1CCCO1 (stereo not drawn) | -1.23
48 | O=S(=O)(CCCN1CCOC(Cn2cccn2)C1)c1ccccc1 (stereo not drawn) | -2.54
49 | Cc1nn(C)c(N2CCOCC2)c1CNC(C(N)=O)c1ccccc1 (stereo not drawn) | -6.86
50 | O=S(=O)(NCCN1CC=CC1)c1cncc(Cl)c1 | -2.42
51 | O=C(NCc1cccnc1)N1CCSCC1CCO (stereo not drawn) | -1.46
52 | Cn1cnn(Cc2ccccc2F)c1=O | -3.09
53 | CC(C)c1nnc(NC(=O)N2CCCC2c2ccncc2)s1 (stereo not drawn) | 5.6
54 | CCC(Nc1ccc(Oc2ccccc2OC)cc1)C(N)=O (stereo not drawn) | 1.77
55 | Cc1cnc(C(C)(C)NC(=O)NCc2cccnc2OC(C)C)s1 | 8.46
56 | CN1CCC(NC(=O)Nc2ccc(F)c(-n3cccc3)c2)C1=O (stereo not drawn) | -135
57 | NC(=O)C1CN(C(=O)NCC2(c3ccc(F)cc3)CCC2)CCO1 (stereo not drawn) | -5.07
58 | CS(=O)(=O)NCC1CCCN(Cc2ccccc2F)C1 (stereo not drawn) | -3.65
59 | CN1C(=O)CCN(C(=O)C2CC=CC2)c2ccccc21 | 8.96
60 | O=C(NCc1ccncc1)N1CC(Cc2ccccc2F)C1 | -8.85
61 | COCCNC(=O)NC(=O)CNc1c(F)cccc1N1CCCC1 | -2.05
62 | CN(C)C(=O)C1CCN(C(=O)c2c[nH]c3cc(Cl)ccc23)CC1 | -0.983
63 | Cc1ccc(C(CNCc2ccncc2)N2CCOCC2)s1 (stereo not drawn) | -14.6
64 | CCNC(=O)NC(=O)CSC(C)c1ccccc1F (stereo not drawn) | 15.6
65 | Cc1cccc(OCCC(=O)N(C)CCC#N)c1C | 0.666
66 | CC(C)(C(=O)NCC1CC1)c1ccccc1F | -5.47
67 | C1CC1c1nsc(N2CCN(C3CC3)CC2)n1 | -16.4
68 | Cc1nc(CN2C[C@@H]3CN(C(=O)c4cnccn4)C[C@@H]3C2=O)cs1 | -74.5
69 | Cc1nc2c(c(NCC(O)c3ccccc3Cl)n1)CCNCC2 (stereo not drawn) | -2.88

Row | Structure (SMILES) | cytotoxicity at 10 µM [%]
70 | COC(=O)CNC(=O)c1ccc(OC2CCN(S(C)(=O)=O)CC2)c(Cl)c1 | -4.52
71 | Cn1ccnc1SCCNC(=O)CC1CCc2ccccc21 (stereo not drawn) | -3.05
72 | CC(C)c1ccc(C#N)c(N2CC(C)(C)[C@@](C)(O)C2)n1 | 2.71
73 | CC(C)CN1CC2(CCN(C(=O)c3cnccn3)CC2)CC1=O | 2.46
74 | Cc1ccsc1[C@@H]1CCN(C(=O)CCc2n[nH]c(C)c2C)C[C@H]1O | 7.04
75 | Cc1cc(C)c(C(=O)N2CCn3nc(C(=O)NCCN(C)C)cc3C2)[nH]1 | -0.53
76 | Cn1nnnc1SCCNC(=O)C1CCN(C(=O)C2CCCC2)CC1 | -11.8
77 | CC(C)(CNC1CCCN(Cc2ccccc2F)C1)CN1CCOCC1 (stereo not drawn) | 6.21
78 | O=S(=O)(NCCNc1ccc(-n2cccn2)nn1)c1ccccc1 | -8.55
79 | CCCOCC1CCN(C(=O)c2cnc(-c3csc(C)n3)nc2O)C1 (stereo not drawn) | 5.25
80 | Cc1ncsc1C(=O)N1CCc2[nH]nc(-c3ccc4c(c3)OCO4)c2C1 | -141
81 | COc1ccc(C(=O)N2CCN(C(=O)c3csc(C(C)C)n3)CC2)cc1 | -10.4
82 | Nc1cc(C(=O)NC2CCCN(CCCc3ccccc3)C2)ccn1 (stereo not drawn) | 8.01
83 | Oc1cc(CCC2CCCCN2)cc(-c2ccncc2)c1 (stereo not drawn) | -12.7
84 | Cc1cc(N2CCCCCC2)n2nc(C)c(C)c2n1 | -6.23
85 | CN(CCO)C(=O)c1coc(CN2CCN(c3ccccc3F)CC2)n1 | 15.7
86 | Cc1nc(C)n(CC2CCCN2Cc2ncc(-c3ccccc3)o2)n1 (stereo not drawn) | -4.92
87 | c1cc(CCN2CCN(c3ccc4nncn4n3)CC2)ccn1 | 4.76
88 | Cc1ccc(C(O)CNC(=O)NCc2csc(C)n2)cc1 (stereo not drawn) | -5.13
89 | Cc1ccccc1C1(C(=O)NCCN2CCOCC2)CCOCC1 | -3.07
90 | CCc1[nH]ncc1C(=O)N1CCCN(Cc2nccn2C(C)C)CC1 | -8.92
91 | CC(C)CNC(=O)NC(=O)C(C)Nc1cccc(CN2CCOC2=O)c1 (stereo not drawn) | -3.37
92 | COCC(c1cccc(C(F)(F)F)c1)N(C)C(=O)c1cccnc1 (stereo not drawn) | -5.28

Row | Structure (SMILES) | cytotoxicity at 10 µM [%]
93 | CCC1CN(Cc2cccc(C(=O)N(C)C)c2)CCN1CCOC (stereo not drawn) | -2.99
94 | Cc1nn(C)c(C)c1CC(=O)NCc1ccnc(N2CCOCC2)c1 | -14.7
95 | CC(C)c1nc2n(n1)CC(NCc1ncc(C(C)(C)C)o1)CC2 (stereo not drawn) | -17.8
96 | O=C(NCCn1ccnc1)N1CCN(Cc2cccnc2)CC1 | -4.64
97 | Cc1cccc(C(=O)N2CCCN(Cc3cscn3)CC2)c1 | -18.1
98 | CCc1n[nH]c(C2CN(C(=O)c3ccnc(N(C)C)c3)CCO2)n1 (stereo not drawn) | 6.66
99 | Cc1ccccc1-c1noc(CN2CC(n3cccn3)C2)n1 | -4.21
100 | Cn1cnnc1C1CCCN(C(=O)NCc2ccccc2)C1 (stereo not drawn) | -14
101 | O=C(CCNC(=O)c1ccoc1)NCc1ccccc1F | 1.76
102 | COc1ccc(CNCC(C)Oc2ccccn2)cc1Br (stereo not drawn) | -10.2
103 | c1nc2n(c1CN1CCCCC1)CCN(C1CCOC1)CC2 (stereo not drawn) | -152
104 | CC(=O)N1CCC[C@@H](NCc2cccc(F)c2)[C@@H]1c1ccc(C)s1 | -24.2
105 | N#Cc1ccc(CNCC2(c3ccccc3)CCOCC2)cc1 | 8.78
106 | CCn1ncc2c1C(COC)N(C(=O)c1ccc3c(c1)OCO3)CC2 (stereo not drawn) | 8.1
107 | Cc1ccc(CN2CCc3ncnc(OC(C)C)c3CC2)s1 | 22.8
108 | CC(=O)N1CCC2(CC1)CN(CC(C)C)CC21CCNC1=O (stereo not drawn) | -1.07
109 | O=C1COC2(CCN(C(=O)c3ccoc3)CC2)CN1Cc1ccccn1 | -1.11
110 | NC(=O)COc1ccc(CNCc2ccc(F)c(F)c2)cc1 | -15.2
111 | Fc1cnccc1CN1CCC2(CCN2c2ncccn2)C1 (stereo not drawn) | -111
112 | Nc1ccnc(N2C[C@H]3CC[C@@H](C2)N(CC2CCC2)C3=O)n1 | -0.253
113 | COC1C[C@@H]2CN(C(=O)Cc3ccc(C)s3)C[C@@H]2C1 (stereo partly drawn) | 3.53
